# Experimental data taken from ChEMBL document CHEMBL1129643 (J Med Chem, 1996).
# Legend:
# [1] = target: T1, Alpha-1A adrenergic receptor (Rattus norvegicus, UniProt P43140); assay: Binding affinity to the alpha-1 adrenergic receptor using a radioligand [3H]prazosin binding assay in rat brain membranes; format: cell membranes
# T1 sequence (P43140 whole entry): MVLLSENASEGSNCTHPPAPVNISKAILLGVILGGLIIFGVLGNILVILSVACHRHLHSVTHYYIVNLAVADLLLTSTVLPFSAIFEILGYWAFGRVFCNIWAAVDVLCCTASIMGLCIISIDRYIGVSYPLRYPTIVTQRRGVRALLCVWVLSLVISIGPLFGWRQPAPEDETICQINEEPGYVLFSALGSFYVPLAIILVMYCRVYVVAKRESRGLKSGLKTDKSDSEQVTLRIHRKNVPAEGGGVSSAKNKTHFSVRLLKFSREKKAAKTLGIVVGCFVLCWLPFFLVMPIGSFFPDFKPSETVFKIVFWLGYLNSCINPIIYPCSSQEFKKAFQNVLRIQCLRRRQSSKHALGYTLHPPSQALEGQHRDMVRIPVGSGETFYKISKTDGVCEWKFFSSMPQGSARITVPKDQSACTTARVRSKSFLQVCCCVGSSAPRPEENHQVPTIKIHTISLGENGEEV
# [2] = target: 5-hydroxytryptamine receptor 2A (Rattus norvegicus, UniProt P14842); assay: Binding affinity to serotonin 5-hydroxytryptamine 2A receptors using a radioligand [3H]ketanserin binding assay in rat cortical membranes; format: cell membranes
# Sequence of 5-hydroxytryptamine receptor 2A (P14842 whole entry): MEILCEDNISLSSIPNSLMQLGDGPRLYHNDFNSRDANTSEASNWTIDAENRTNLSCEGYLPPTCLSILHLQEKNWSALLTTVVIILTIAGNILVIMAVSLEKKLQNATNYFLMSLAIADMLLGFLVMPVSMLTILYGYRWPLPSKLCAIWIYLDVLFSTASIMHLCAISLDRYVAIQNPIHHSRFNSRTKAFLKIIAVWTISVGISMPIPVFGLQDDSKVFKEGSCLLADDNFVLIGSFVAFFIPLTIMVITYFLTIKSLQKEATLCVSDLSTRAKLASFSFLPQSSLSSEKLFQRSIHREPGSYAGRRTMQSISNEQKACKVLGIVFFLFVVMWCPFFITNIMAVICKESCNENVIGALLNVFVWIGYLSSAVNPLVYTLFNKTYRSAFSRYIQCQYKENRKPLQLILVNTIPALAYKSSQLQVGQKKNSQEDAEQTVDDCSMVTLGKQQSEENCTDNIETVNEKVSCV
# [3] = target: D(2) dopamine receptor (Rattus norvegicus, UniProt P61169); assay: Binding affinity to dopamine receptor D2 using a [3H]-spiperone binding assay in rat cortical membranes; format: cell membranes
# Sequence of D(2) dopamine receptor (P61169 whole entry): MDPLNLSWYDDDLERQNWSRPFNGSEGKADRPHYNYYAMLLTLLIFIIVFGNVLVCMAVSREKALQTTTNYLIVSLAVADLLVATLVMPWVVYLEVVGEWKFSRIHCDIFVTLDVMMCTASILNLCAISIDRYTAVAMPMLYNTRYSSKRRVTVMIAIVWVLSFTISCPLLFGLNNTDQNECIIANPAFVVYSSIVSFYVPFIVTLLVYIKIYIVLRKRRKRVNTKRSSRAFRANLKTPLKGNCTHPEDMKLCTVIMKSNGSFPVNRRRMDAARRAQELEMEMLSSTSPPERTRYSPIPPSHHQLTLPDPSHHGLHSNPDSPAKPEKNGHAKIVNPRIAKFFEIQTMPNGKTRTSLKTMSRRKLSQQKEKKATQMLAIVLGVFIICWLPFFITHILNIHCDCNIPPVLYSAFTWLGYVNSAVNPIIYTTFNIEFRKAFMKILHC
# [4] = tested on: Rattus norvegicus; assay: Antagonism of Pergolide-Induced Circling Behavior in rats with unilateral 6-OHDA Lesions after 2 hr of sc injection; format: functional
# Method in brief: (§1)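 Rats with unilateral 6-OHDA lesions were given pergolide (0.050 µmol/kg, sc) to induce contralateral circling. Test compound was injected sc 2 h before pergolide. The effect of each dose was expressed as percent of the mean of control sessions held one week before and one week after the test session for each rat. At least four rats were used per dose.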
# [5] = tested on: Rattus norvegicus; assay: Effective dose was measured to inhibit 50% of quipazine induced head twitches in rat after 24 hr r of subcutaneous administration; format: functional; settings: sc
# Method in brief: (§2)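 Rats received test compound sc or po, 2 or 24 h before quipazine (15 µmol/kg, sc). Head twitches were counted 30–40 min after quipazine. Counts were expressed as percent of a quipazine-treated control group, with at least four animals per dose.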
# [6] = tested on: Rattus norvegicus; assay: Effective dose was measured to inhibit 50% of quipazine induced head twitches in rat after 24 hr of peroral administration; settings: po
# [7] = tested on: Rattus norvegicus; assay: Effective dose was measured to inhibit 50% of quipazine induced head twitches in rat after 2 hr of subcutaneous administration; format: functional; settings: sc; method in brief: as §2
# [8] = tested on: Rattus norvegicus; assay: Effective dose was measured to inhibit 50% of quipazine induced head twitches in rat after 24 hr r of peroral administration; format: functional; settings: po; method in brief: as §2
# [9] = species: Rattus norvegicus; assay: Effective dose was measured as fifty percent inhibition of Pergolide induced rotations in rat; format: functional; method in brief: as §1
Structure (SMILES),IC50 [1] [nM],IC50 [2] [nM],IC50 [3] [nM],also measured
CN(CCN1CCNC1=O)Cc1cn(-c2ccc(F)cc2)c2ccc(Cl)cc12,23,–,–,–
CN(CCCc1cn(-c2ccc(F)cc2)c2ccc(Cl)cc12)CCN1CCNC1=O,43,–,–,–
CC(C)N1CCN(CCN(C)CCOc2cn(-c3ccc(F)cc3)c3cc(Cl)ccc23)C1=O,600,–,–,–
CN(CCc1cn(-c2ccc(F)cc2)c2ccc(Cl)cc12)CCN1CCNC1=O,15,–,–,–
CN(CCc1cn(-c2ccc(F)cc2)c2cc(Cl)ccc12)CCN1CCNC1=O,14,0.95,590,–
CN(C)CCCCc1cn(-c2ccc(F)cc2)c2ccc(Cl)cc12,310,100,4800,–
CN(C)CCSc1cn(-c2ccc(F)cc2)c2ccc(Cl)cc12,820,42,–,–
CN(C)CCCc1cn(-c2ccc(F)cc2)c2ccc(Cl)cc12,73,–,–,–
CN1CCN(CCOc2cn(-c3ccc(F)cc3)c3ccc(Cl)cc23)CC1,150,100,2.4,ED50 [4]: 0.048 µmol/kg
CN(C)CCc1cn(-c2ccc(F)cc2)c2cc(Cl)ccc12,130,5.5,650,–
CN(CCSc1cn(-c2ccc(F)cc2)c2ccc(Cl)cc12)CCN1CCNC1=O,650,–,790,–
Fc1ccc(-n2cc(OCCN3CCCCC3)c3cc(Cl)ccc32)cc1,32,–,–,–
CN(C)CCOc1cn(-c2ccc(F)cc2)c2ccc(Cl)cc12,17,–,–,–
CN(C)Cc1cn(-c2ccc(F)cc2)c2ccc(Cl)cc12,18,–,–,–
CC(C)N1CCN(CCN(C)CCc2cn(-c3ccc(F)cc3)c3cc(Cl)ccc23)C1=O,400,5.8,190,–
CC(C)N1CCN(CCN2CCC(c3cn(-c4ccc(F)cc4)c4cc(Cl)ccc34)CC2)C1=O,–,–,–,ED50 [5]: 0.052 µmol/kg; ED50 [4]: > 17 µmol/kg; ED50 [6]: 0.055 µmol/kg; ED50 [7]: 0.11 µmol/kg
CN(C)CCCOc1cn(-c2ccc(F)cc2)c2ccc(Cl)cc12,> 100,27,24,–
CN(C)CCc1cn(-c2ccc(F)cc2)c2ccc(Cl)cc12,40,–,–,–
CN(CCCCN1CCNC1=O)Cc1cn(-c2ccc(F)cc2)c2ccc(Cl)cc12,> 100,110,20,–
CN(CCCN1CCNC1=O)CCc1cn(-c2ccc(F)cc2)c2cc(Cl)ccc12,54,1.9,400,ED50 [5]: 8.5 µmol/kg; ED50 [7]: 4.7 µmol/kg
Fc1ccc(-n2cc(OCCN3CCOCC3)c3cc(Cl)ccc32)cc1,110,–,–,–
CN(CCOc1cn(-c2ccc(F)cc2)c2cc(Cl)ccc12)CCN1CCNC1=O,41,–,–,ED50 [8]: 0.25 µmol/kg; ED50 [7]: 0.63 µmol/kg
C#CCN(CCOc1cn(-c2ccc(F)cc2)c2ccc(Cl)cc12)CCN1CCNC1=O,88,–,–,–
CN(C)CCOc1cn(-c2ccc(F)cc2)c2cc(Cl)ccc12,170,–,–,–
CN(CCCN1CCNC1=O)CCc1cn(-c2ccc(F)cc2)c2ccc(Cl)cc12,14,–,–,–
CCN(CCOc1cn(-c2ccc(F)cc2)c2ccc(Cl)cc12)CCN1CCNC1=O,12,–,–,–
CN(CCOc1cn(-c2ccc(F)cc2)c2ccc(Cl)cc12)CCN1CCNC1=O,5.7,–,–,ED50 [5]: > 9.1 µmol/kg; ED50 [4]: 3.6 µmol/kg; ED50 [7]: 0.32 µmol/kg
CNc1cc(OC)c(C(=O)N[C@H]2CCN(Cc3ccccc3)[C@H]2C)cc1Cl [NEMONAPRIDE],–,49,–,ED50 [4]: 0.0057 µmol/kg
Cc1nc2sccn2c(=O)c1CCN1CCC(=C(c2ccc(F)cc2)c2ccc(F)cc2)CC1 [RITANSERIN],–,–,–,ED50 [5]: 0.98 µmol/kg; ED50 [9]: > 21 µmol/kg; ED50 [7]: 0.1 µmol/kg
O=C1NCCN1CCN1CCC(c2cn(-c3ccc(F)cc3)c3ccc(Cl)cc23)CC1 [SERTINDOLE],–,–,–,ED50 [5]: 0.03 µmol/kg; ED50 [8]: 0.039 µmol/kg; ED50 [4]: 3.7 µmol/kg; ED50 [7]: 0.035 µmol/kg
